Experimental data from ChEMBL document CHEMBL1133701, “Synthesis and human beta-adrenoceptor activity of 1-(3,5-diiodo-4- methoxybenzyl)-1,2,3,4-tetrahydroisoquinolin-6-ol derivatives in vitro” (J Med Chem, 2000).

Experiments:
[1] = target: Beta-2 adrenergic receptor (Homo sapiens) (UniProt P07550); settings: CHO
[2] = target: Beta-2 adrenergic receptor (Homo sapiens) (UniProt P07550); assay: Agonistic potency against BETA2-AR expressed in CHO cells by using CRE-LUC assay;MA means minimal activity; type: functional, cell-based
In short: (§1)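 CHO cells transfected by electroporation (single 70-ms, 150-V pulse) with human receptor and CRE–luciferase reporter; seeded 40 000/well, grown 20 h, then exposed 4 h to drug at 10^-11–10^-4 M. Cells lysed, luciferase light read by luminometer, duplicates per concentration. Response as percent of maximum to (-)isoproterenol 10^-6 M; pKact = -log molar concentration giving 50% of own maximal response; mean ± SEM.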

[3] = target: Beta-3 adrenergic receptor (Homo sapiens) (UniProt P13945); settings: CHO
[4] = target: Beta-3 adrenergic receptor (Homo sapiens) (UniProt P13945); settings: CHO; remark: listed apart in the source
[5] = target: Beta-3 adrenergic receptor (Homo sapiens) (UniProt P13945); assay: Agonistic potency against Beta3-AR expressed in CHO cells by using cAMP-RIA assay; type: functional, cell-based
[6] = target: Beta-2 adrenergic receptor (Homo sapiens) (UniProt P07550); settings: CHO; remark: listed apart in the source
[7] = target: Beta-3 adrenergic receptor (Homo sapiens) (UniProt P13945); assay: Intrinsic activity against Beta3-AR expressed in CHO cells in cAMP-RIA assay; type: functional, cell-based
[8] = target: Beta-1 adrenergic receptor (Homo sapiens) (UniProt P08588); assay: Agonistic potency against BETA1-AR expressed in CHO cells by using CRE-LUC assay;MA means minimal activity; type: functional, cell-based
In short: as §1

[9] = target: Beta-2 adrenergic receptor (Homo sapiens) (UniProt P07550); assay: Agonistic potency against BETA2-AR expressed in CHO cells by using cAMP-RIA assay;MA means minimal activity; type: functional, cell-based
[10] = target: Beta-1 adrenergic receptor (Homo sapiens) (UniProt P08588); settings: CHO
[11] = target: Beta-3 adrenergic receptor (Homo sapiens) (UniProt P13945); assay: Agonistic potency against Beta3-AR expressed in CHO cells by using cAMP-RIA assay;MA means minimal activity; type: functional, cell-based
[12] = target: Beta-2 adrenergic receptor (Homo sapiens) (UniProt P07550); settings: CHO; remark: listed apart in the source
[13] = target: Beta-1 adrenergic receptor (Homo sapiens) (UniProt P08588); settings: CHO; remark: listed apart in the source
[14] = target: Beta-1 adrenergic receptor (Homo sapiens) (UniProt P08588); settings: CHO; remark: listed apart in the source
[15] = target: Beta-2 adrenergic receptor (Homo sapiens) (UniProt P07550); settings: CHO; remark: listed apart in the source
[16] = target: Beta-1 adrenergic receptor (Homo sapiens) (UniProt P08588); settings: CHO; remark: listed apart in the source
[17] = target: Beta-3 adrenergic receptor (Homo sapiens) (UniProt P13945); assay: Agonistic potency against Beta3-AR expressed in CHO cells by using cAMP-RIA assay; MA means minimal activity; type: functional, cell-based

Sequence of Beta-3 adrenergic receptor (Homo sapiens) (P13945 whole entry, looked up): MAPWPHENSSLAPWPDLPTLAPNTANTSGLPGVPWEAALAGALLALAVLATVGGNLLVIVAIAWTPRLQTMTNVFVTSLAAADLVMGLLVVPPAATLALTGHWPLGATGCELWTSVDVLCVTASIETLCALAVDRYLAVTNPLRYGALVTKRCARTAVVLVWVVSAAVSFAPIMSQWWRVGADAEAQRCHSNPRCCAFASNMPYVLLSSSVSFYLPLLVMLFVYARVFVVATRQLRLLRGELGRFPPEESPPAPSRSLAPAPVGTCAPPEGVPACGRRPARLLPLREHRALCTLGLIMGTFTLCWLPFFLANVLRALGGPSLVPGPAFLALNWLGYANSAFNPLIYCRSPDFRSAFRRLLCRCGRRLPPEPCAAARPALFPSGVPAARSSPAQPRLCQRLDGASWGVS
Sequence of Beta-2 adrenergic receptor (Homo sapiens) (P07550 whole entry, looked up): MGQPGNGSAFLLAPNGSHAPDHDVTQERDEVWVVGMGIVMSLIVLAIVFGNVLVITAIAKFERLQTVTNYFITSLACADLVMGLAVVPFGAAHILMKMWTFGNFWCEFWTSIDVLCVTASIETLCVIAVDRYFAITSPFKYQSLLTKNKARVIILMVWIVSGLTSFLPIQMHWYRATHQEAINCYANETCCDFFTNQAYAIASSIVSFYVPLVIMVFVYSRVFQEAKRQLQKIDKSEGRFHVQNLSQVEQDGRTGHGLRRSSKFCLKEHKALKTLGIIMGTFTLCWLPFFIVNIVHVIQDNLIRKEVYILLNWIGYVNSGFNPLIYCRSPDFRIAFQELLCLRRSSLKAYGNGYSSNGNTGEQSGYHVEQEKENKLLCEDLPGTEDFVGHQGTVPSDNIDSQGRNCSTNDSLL
Sequence of Beta-1 adrenergic receptor (Homo sapiens) (P08588 whole entry, looked up): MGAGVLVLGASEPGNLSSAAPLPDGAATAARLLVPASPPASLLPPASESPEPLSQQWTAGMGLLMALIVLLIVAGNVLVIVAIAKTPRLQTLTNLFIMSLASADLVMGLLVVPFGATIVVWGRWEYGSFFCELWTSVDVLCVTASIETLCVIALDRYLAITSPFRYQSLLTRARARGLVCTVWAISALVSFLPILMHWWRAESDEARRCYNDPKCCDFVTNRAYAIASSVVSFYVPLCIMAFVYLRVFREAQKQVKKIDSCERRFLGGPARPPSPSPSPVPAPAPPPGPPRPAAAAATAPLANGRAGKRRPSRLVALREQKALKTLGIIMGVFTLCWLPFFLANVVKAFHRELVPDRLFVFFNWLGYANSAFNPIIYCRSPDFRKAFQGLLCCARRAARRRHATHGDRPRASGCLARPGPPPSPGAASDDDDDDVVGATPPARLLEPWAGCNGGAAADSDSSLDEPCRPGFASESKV

| pK [3] | IA [4] | pK [5] | IA [6] | IA [7] | MA [9] | pK [12] | Compound | other results |
| --- | --- | --- | --- | --- | --- | --- | --- | --- |
|  |  | 7.92 | 4 | 35 | Partial agonist |  | COc1c(I)cc(CC2NCCc3cc(O)c(I)cc32)cc1I (stereo not drawn) |  |
| 7.45 | 90 | 7.88 | 44 | 106 |  | 6.87 | COc1c(I)cc(CC2NCCc3cc(O)ccc32)cc1I (stereo not drawn) | IA [1]: 38; IA [10]: 58; pK [15]: 6.36; pK [16]: 5.71 |
|  |  | 8.25 | 26 | 31 | Partial agonist |  | COc1c(I)cc(CC2NCCc3c2ccc(O)c3Br)cc1I (stereo not drawn) |  |
| 7.74 | 100 |  |  |  |  |  | CC(C)NCC(O)c1ccc(O)c(O)c1 (stereo not drawn) |  |
|  |  |  | 3 | 20 |  |  | COc1c(I)cc(CC2NCCc3c2cc(Br)c(O)c3Br)cc1I (stereo not drawn) | MA [17]: Partial agonist |

Continued, molecule first:

| Compound | pK [3] | IA [4] | pK [5] | IA [6] | IA [7] | MA [9] | pK [12] | other results |
| --- | --- | --- | --- | --- | --- | --- | --- | --- |
| COc1c(I)cc(CC2NCCc3ccccc32)cc1I (stereo not drawn) | 7.54 | 62 | 8.2 | 15 | 52 | Partial agonist |  | IA [1]: 21; MA [2]: Partial agonist; MA [8]: Partial agonist; IA [10]: 22 |
| COc1c(I)cc(CC2NCCc3c2cc(I)c(O)c3I)cc1I (stereo not drawn) |  |  |  | 6 | 18 | Partial agonist |  | MA [11]: Partial agonist |
| COc1c(I)cc(CC2NCCc3c2ccc(O)c3I)cc1I (stereo not drawn) |  |  |  | 65 | 8 |  | 6.77 | MA [11]: Partial agonist |
| COc1c(I)cc(CC2NCCc3cc(O)c(O)cc32)cc1I (stereo not drawn) |  |  | 8.76 | 52 | 120 |  | 8.84 | IA [13]: 103; pK [14]: 8.11 |
| COc1cc(C[C@@H]2NCCc3cc(O)c(O)cc32)cc(OC)c1OC |  |  | 8.6 | 95 | 95 |  | 8.33 | IA [13]: 109; pK [14]: 8.7 |
